Drawing on ChEMBL document CHEMBL5653630, “Activation of the p53-MDM4 regulatory axis defines the anti-tumour response to PRMT5 inhibition through its role in regulating cellular splicing” (Sci Rep, 2018), this text covers GI50, Activity and fold change (FC) for two molecules.

The test system of one assay is SCaBER. The assay can be described thus: Antiproliferative activity against human SCaBER cells assessed as cell growth inhibition incubated for 6 days by celltiter-glo assay. It is filed as functional. The following applies: 144 h, time 6 day. (Cellular ATP, detected with luciferase, serves as a proxy for viable cell number.)
For a further assay, the system named is Z-138. The assay can be described thus: Induction of cell cycle arrest in human Z138 cells assessed as increase in sub-2n cell population measured upto 1000 nM measured for 5 days by propidium iodide staining based flow cytometric analysis. To be noted: time 5.0 day. It is filed as functional. (Flow cytometry measures light scatter and fluorescence of single cells or particles in a stream.)

A further assay concerns MDA-MB-468. The assay can be described thus: Induction of cell cycle arrest in human MDA-MB-468 cells assessed as increase in sub-2n cell population measured upto 5000 nM measured for 7 to 10 days by propidium iodide staining based flow cytometric analysis. The following applies: time 7-10 day. The class given is functional.
The next assay relates to Rec1. In words: Induction of cell cycle arrest in human REC1 cells assessed as increase in 2n cell population measured upto 5000 nM measured for 3 days by propidium iodide staining based flow cytometric analysis. To be noted: time 3.0 day. It is filed as functional.
Another assay concerns HCT-8. The assay can be described thus: Antiproliferative activity against human HCT-8 cells assessed as cell growth inhibition incubated for 10 days. The class given is functional. The following applies: HCT-8, 240 h, time 10 day. In outline:
(§1)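 Outsourced panel run in 384-well plates. Cells were grown in RPMI-1640/10% FBS or a special medium at 37°C, 5% CO2. Compound was added 24 h after seeding as a 10-point, 3.16-fold series in 0.1% DMSO. Medium was refreshed and cells re-dosed at 168 h, with a time-zero plate kept. At 240 h cells were fixed, nuclei stained and imaged. gIC50 is growth midway between untreated and time zero, from a 4-parameter fit.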

The test system of the next assay is Calu-6. In words: Antiproliferative activity against human Calu-6 cells assessed as cell growth inhibition incubated for 10 days. The class given is functional. The following applies: Calu-6, 240 h, time 10 day. Summed up:
as §1

Another assay deals with RPMI-6666. The assay can be described thus: Antiproliferative activity against human RPMI-6666 cells assessed as cell growth inhibition incubated for 10 days. It is filed as functional. The following applies: RPMI-6666, 240 h, time 10 day.
Another assay relates to EM-2. In words: Antiproliferative activity against human EM-2 cells assessed as cell growth inhibition incubated for 10 days. To be noted: EM-2, 240 h, time 10 day. It is filed as functional. In outline:
as §1

The next assay concerns Hs746T. The assay can be described thus: Antiproliferative activity against human Hs746T cells assessed as cell growth inhibition incubated for 10 days. The class given is functional. To be noted: 240 h, time 10 day. In outline:
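Eurofins panel, 384-well. Cells kept in RPMI-1640 with 10% FBS, 2 mM L-alanyl-L-glutamine and 1 mM Na pyruvate, or in a special medium, at 37°C under 5% CO2. Compound added 24 h after seeding as 10 concentrations in 3.16-fold steps, 0.1% DMSO final. Medium replaced and compound re-dosed at 168 h. After 240 h, cells fixed and nuclei stained for imaging. gIC50 = growth midway between untreated cells and time-zero count.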

For a further assay, the system named is U138-MG. The assay can be described thus: Antiproliferative activity against human U138-MG cells assessed as cell growth inhibition incubated for 10 days. It is filed as functional. To be noted: 240 h, time 10 day.
Another assay relates to MES-SA. The assay can be described thus: Antiproliferative activity against human MES-SA cells assessed as cell growth inhibition incubated for 10 days. It is filed as functional. To be noted: 240 h, time 10 day.
In another assay the test system is HT-1080. The assay can be described thus: Antiproliferative activity against human HT-1080 cells assessed as cell growth inhibition incubated for 10 days. The class given is functional. The following applies: HT-1080, 240 h, time 10 day. Summed up: as §1
The next assay deals with NCI-H446. In words: Antiproliferative activity against human NCI-H446 cells assessed as cell growth inhibition incubated for 10 days. It is filed as functional. To be noted: NCI-H446, 240 h, time 10 day.
A further assay relates to CHL-1. The assay can be described thus: Antiproliferative activity against human CHL-1 cells assessed as cell growth inhibition incubated for 10 days. It is filed as functional. To be noted: CHL-1, 240 h, time 10 day. In outline:
(§2)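 Cells kept in RPMI-1640 with 10% FBS, 2 mM L-alanyl-L-glutamine and 1 mM Na pyruvate (or a special medium) at 37°C, 5% CO2. Compound added 24 h after seeding, 10 concentrations in 3.16-fold dilution, 0.1% DMSO final. Medium replaced and cells re-dosed at 168 h; 240 h incubation. Nuclei fixed, dye-stained and imaged. gIC50 = growth midway between untreated and time-zero cell counts, from a 4-parameter fit.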

The test system of another assay is A-431. In words: Antiproliferative activity against human A-431 cells assessed as cell growth inhibition incubated for 10 days. The class given is functional. To be noted: A-431, 240 h, time 10 day. In outline:
as §2

For a further assay, the system named is RKO. The assay can be described thus: Antiproliferative activity against human RKO cells assessed as cell growth inhibition incubated for 10 days. To be noted: 240 h, time 10 day. It is filed as functional.
For another assay, the system named is SW948. The assay can be described thus: Antiproliferative activity against human SW948 cells assessed as cell growth inhibition incubated for 10 days. The class given is functional. The following applies: SW948, 240 h, time 10 day.
The test system of another assay is LS-1034. The assay can be described thus: Antiproliferative activity against human LS1034 cells assessed as cell growth inhibition incubated for 10 days. The class given is functional. To be noted: LS-1034, 240 h, time 10 day.
A further assay concerns SW1463. The assay can be described thus: Antiproliferative activity against human SW1463 cells assessed as cell growth inhibition incubated for 10 days. It is filed as functional. To be noted: SW1463, 240 h, time 10 day.
Another assay relates to HCT-116. The assay can be described thus: Antiproliferative activity against human HCT-116 cells assessed as cell growth inhibition incubated for 10 days. The class given is functional. The following applies: HCT-116, 240 h, time 10 day. Summed up: as §1
The next assay concerns C32. The assay can be described thus: Antiproliferative activity against human C32 cells assessed as cell growth inhibition incubated for 10 days. The class given is functional. The following applies: C32, 240 h, time 10 day. In outline: as §2
The nature of assay [1]: Antiproliferative activity against human HLF cells assessed as cell growth inhibition incubated for 10 days. The class given is functional. To be noted: 240 h, time 10 day. In outline:
as §1

The subject of the next assay is SW1417. The assay can be described thus: Antiproliferative activity against human SW1417 cells assessed as cell growth inhibition incubated for 10 days. It is filed as functional. The following applies: SW1417, 240 h, time 10 day.
Assay [2] has as its target Protein arginine N-methyltransferase 5 (Homo sapiens) (UniProt O14744). In words: Inhibition of PRMT5 in human Z138 cells assessed as effect on hnRNP level by measuring fold change by LC-MS/MS analysis relative to control. It is filed as cell-based.
Assay [3] is described as follows: Antiproliferative activity against human RKOE6 cells assessed as cell growth inhibition incubated for 10 days. It is filed as functional. To be noted: RKOE6, 240 h, time 10 day.
The subject of a further assay is A498. In words: Antiproliferative activity against human A498 cells assessed as cell growth inhibition incubated for 10 days. It is filed as functional. To be noted: A498, 240 h, time 10 day. In outline:
as §2

Assay [4] in a line: Antiproliferative activity against human TE 381.T cells assessed as cell growth inhibition incubated for 10 days. The class given is functional. To be noted: 240 h, time 10 day.
Another assay deals with RPMI-8226. In words: Antiproliferative activity against human RPMI-8226 cells assessed as cell growth inhibition incubated for 10 days. The following applies: RPMI-8226, 240 h, time 10 day. It is filed as functional.
A further assay concerns COLO 201. In words: Antiproliferative activity against human COLO201 cells assessed as cell growth inhibition incubated for 10 days. It is filed as functional. To be noted: COLO 201, 240 h, time 10 day. Summed up:
as §2

Another assay has as its system ES-2. In words: Antiproliferative activity against human ES2 cells assessed as cell growth inhibition incubated for 10 days. To be noted: ES-2, 240 h, time 10 day. It is filed as functional. In outline: as §1
The subject of the next assay is PANC-1. The assay can be described thus: Antiproliferative activity against human PANC-1 cells assessed as cell growth inhibition incubated for 10 days. It is filed as functional. To be noted: PANC-1, 240 h, time 10 day.
Assay [5] in a line: Antiproliferative activity against human BC1 cell line assessed as cell growth inhibition incubated for 10 days. The class given is functional. To be noted: BC1, 240 h, time 10 day. In outline:
as §2

For the next assay, the system named is A204. In words: Antiproliferative activity against human A204 cells assessed as cell growth inhibition incubated for 10 days. It is filed as functional. The following applies: A204, 240 h, time 10 day. In outline:
as §2

For the next assay, the system named is RPMI-7951. In words: Antiproliferative activity against human RPMI-7951 cells assessed as cell growth inhibition incubated for 10 days. It is filed as functional. To be noted: RPMI-7951, 240 h, time 10 day.

Each structure is given as a SMILES string. The source made the active and inactive calls. The calls are words filed in the database; no cut-off is given here.

Protein arginine N-methyltransferase 5 (Homo sapiens), sequence (O14744 whole entry): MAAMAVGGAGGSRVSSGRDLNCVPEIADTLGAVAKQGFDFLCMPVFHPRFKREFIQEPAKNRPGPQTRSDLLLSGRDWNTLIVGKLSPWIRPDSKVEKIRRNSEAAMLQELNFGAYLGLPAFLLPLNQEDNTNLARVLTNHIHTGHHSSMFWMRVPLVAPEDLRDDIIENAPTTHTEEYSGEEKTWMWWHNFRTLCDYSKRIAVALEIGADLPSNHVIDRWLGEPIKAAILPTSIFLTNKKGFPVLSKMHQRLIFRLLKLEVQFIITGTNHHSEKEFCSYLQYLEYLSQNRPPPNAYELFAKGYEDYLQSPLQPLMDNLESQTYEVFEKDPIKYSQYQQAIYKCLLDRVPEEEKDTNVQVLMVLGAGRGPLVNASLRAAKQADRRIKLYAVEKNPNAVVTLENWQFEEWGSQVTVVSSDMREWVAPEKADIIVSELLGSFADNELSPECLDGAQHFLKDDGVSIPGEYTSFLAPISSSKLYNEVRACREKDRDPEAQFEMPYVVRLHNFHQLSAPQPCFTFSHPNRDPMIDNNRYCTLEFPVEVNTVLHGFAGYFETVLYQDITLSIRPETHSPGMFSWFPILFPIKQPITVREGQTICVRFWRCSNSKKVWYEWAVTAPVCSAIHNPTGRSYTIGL

The term GI50 denotes the concentration that inhibits growth by half. With `CC(=O)N1CCC(Nc2cc(C(=O)NC[C@H](O)CN3CCc4ccccc4C3)ncn2)CC1` [PEMRAMETOSTAT], in the assay on SCaBER, the GI50 was 0.198 µM. Further, the outcome in the assay with Z-138 and with MDA-MB-468 was Active. In addition, the outcome in the assay on Rec1 was inactive.
With `O=C(NC[C@H](O)CN1CCc2ccccc2C1)c1ccnc(NC2CCC2)c1`, the GI50 in the assay with HCT-8 came to 0.43 µM; in the assay with Calu-6 it was 0.206 µM; in the assay on RPMI-6666 it was 0.748 µM; in the assay on EM-2, 0.094 µM; in the assay on Hs746T, 0.171 µM; with U138-MG, 0.0433 µM. The GI50 came out at 0.072 µM in the assay with MES-SA; 0.0535 µM in the assay with HT-1080; 0.57 µM with NCI-H446; 0.247 µM in the assay on CHL-1; 0.549 µM with A-431; 0.772 µM in the assay with RKO. For the same molecule, the GI50 in the assay on SW948 turned out to be 0.12 µM; in the assay with LS-1034, 0.172 µM; in the assay with SW1463, 0.77 µM; in the assay with HCT-116, 0.166 µM; in the assay with C32, 0.0141 µM; in [1], 0.0877 µM. The GI50 is 0.773 µM with SW1417; 0.21 µM in assay [3]; 0.0507 µM in the assay on A498; 0.147 µM in [4]; 0.0584 µM in the assay on RPMI-8226; 0.0496 µM in the assay on COLO 201. Also, the GI50 in the assay on ES-2 was 0.106 µM; in the assay with PANC-1, 0.165 µM; in [5], 0.0696 µM; with A204 it was 0.223 µM; in the assay with RPMI-7951, 0.0442 µM. For the same molecule, the fold change (FC) in [2] was -5.3.
